Results published in ChEMBL document CHEMBL4699512, “Synthesis of non-nucleoside anti-viral cyclopropylcarboxacyl hydrazones and initial anti-HSV-1 structure-activity relationship studies” (Bioorg Med Chem Lett, 2020).
Active and inactive are the calls of the source. The rule behind the calls is not given here.

System: Human alphaherpesvirus 1
Test: Antiviral activity against recombinant EGFP/RFP expressing Herpes simplex virus 1 KOS infected in iPSC-neurons assessed as decrease in proportion of fluorescent cells compound added 2 hr post infection incubated for 48 hrs by flow cytometry analysis
Type: functional, organism-based
Settings: Induced pluripotent stem cell-derived neuron
Method in brief: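 iPSC-derived neurons infected with recombinant HSV-1 derived from strain KOS, expressing EGFP from the early ICP0 promoter and monomeric RFP from the glycoprotein C promoter. Infection was scored as the proportion of fluorescent cells. Controls were uninfected cells, virus alone, and virus with acyclovir as positive control. The protocol follows the group's earlier procedure.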

**Q.** For O=C(N/N=C/c1ccc[nH]1)C1CC1(c1ccccc1)c1ccccc1 (stereo unspecified), which Activity is on record?
**A.** Active

**Q.** Which Activity does the source give for O=C(N/N=C/c1cccs1)C1CC1(c1ccccc1)c1ccccc1 (stereo unspecified) here?
**A.** Active

**Q.** For O=C(N/N=C/c1cccnc1)C1CC1(c1ccccc1)c1ccccc1 (stereo unspecified), which Activity is on record?
**A.** inactive

**Q.** Which Activity does the source give for O=C(N/N=C1/CCCc2ccccc21)C1CC1(c1ccccc1)c1ccccc1 (stereo unspecified) here?
**A.** inactive

**Q.** Which Activity does the source give for O=C(N/N=C/c1ccccn1)C1CC1(c1ccccc1)c1ccccc1 (stereo unspecified) here?
**A.** Active

**Q.** O=C(N/N=C/c1ccc(Br)cc1)C1CC1(c1ccccc1)c1ccccc1 (stereo unspecified) was tested. Which Activity did it give?
**A.** inactive

**Q.** How did the Activity turn out when O=C(N/N=C/c1c[nH]c2ccccc12)C1CC1(c1ccccc1)c1ccccc1 (stereo unspecified) was run?
**A.** Active

**Q.** Which Activity does the source give for O=C(N/N=C/c1ccc(F)cc1F)C1CC1(c1ccccc1)c1ccccc1 (stereo unspecified) here?
**A.** inactive

**Q.** O=C(N/N=C/c1ccc[nH]1)C1CC1(c1ccc(OC(F)(F)F)cc1)c1ccc(OC(F)(F)F)cc1 (stereo unspecified) was tested. Which Activity did it give?
**A.** Active

**Q.** For O=C(N/N=C/c1ccc2c(c1)OCO2)C1CC1(c1ccccc1)c1ccccc1 (stereo unspecified), which Activity is on record?
**A.** Active

**Q.** With O=C(N/N=C/c1ccccn1)C1CC1(c1ccc(OC(F)(F)F)cc1)c1ccc(OC(F)(F)F)cc1 (stereo unspecified) as the compound, how does the Activity read?
**A.** Active

**Q.** Which Activity does the source give for O=C(N/N=C/c1ccco1)C1CC1(c1ccccc1)c1ccccc1 (stereo unspecified) here?
**A.** Active

**Q.** For Nc1nc2c(ncn2COCCO)c(=O)[nH]1 [ACYCLOVIR], which Activity is on record?
**A.** Active

**Q.** With CN(C)c1ccc(/C=N/NC(=O)C2CC2(c2ccccc2)c2ccccc2)cc1 (stereo unspecified) as the compound, how does the Activity read?
**A.** inactive

**Q.** Which Activity does the source give for COc1cc(/C=N/NC(=O)C2CC2(c2ccccc2)c2ccccc2)ccc1O (stereo unspecified) here?
**A.** inactive

**Q.** O=C(N/N=C/c1ccc(Br)o1)C1CC1(c1ccccc1)c1ccccc1 (stereo unspecified) was tested. Which Activity did it give?
**A.** inactive

**Q.** For COc1cc(/C=N/NC(=O)C2CC2(c2ccccc2)c2ccccc2)cc(OC)c1OC (stereo unspecified), which Activity is on record?
**A.** Active

**Q.** O=C(N/N=C/c1c[nH]cn1)C1CC1(c1ccccc1)c1ccccc1 (stereo unspecified) was tested. Which Activity did it give?
**A.** inactive

**Q.** O=C(N/N=C/C1CCCCC1)C1CC1(c1ccccc1)c1ccccc1 (stereo unspecified) was tested. Which Activity did it give?
**A.** Active

**Q.** With O=C(N/N=C/c1ccc([N+](=O)[O-])cc1)C1CC1(c1ccccc1)c1ccccc1 (stereo unspecified) as the compound, how does the Activity read?
**A.** inactive

**Q.** With O=C(N/N=C/c1ccccc1Cl)C1CC1(c1ccccc1)c1ccccc1 (stereo unspecified) as the compound, how does the Activity read?
**A.** Active

**Q.** O=C(N/N=C/c1ncc[nH]1)C1CC1(c1ccccc1)c1ccccc1 (stereo unspecified) was tested. Which Activity did it give?
**A.** inactive

System: Human alphaherpesvirus 1
Test: Antiviral activity against Herpes simplex virus 1 infected in neuronal progenitor cells assessed as decrease in fluorescent cells
Type: functional, organism-based
Settings: Human alphaherpesvirus 1, Neuronal cell line

**Q.** For O=C(N/N=C/c1ccc[nH]1)C1CC1(c1ccc(OC(F)(F)F)cc1)c1ccc(OC(F)(F)F)cc1 (stereo unspecified), which IC50 is on record?
**A.** 14.1 µM

**Q.** Nc1nc2c(ncn2COCCO)c(=O)[nH]1 [ACYCLOVIR] was tested. Which IC50 did it give?
**A.** 27.4 µM

System: Neuronal cell line
Test: Cytotoxicity against human neuronal progenitor cells assessed as cell viability at 25 uM
Type: cell-based
Settings: not given

**Q.** With O=C(N/N=C/c1ccc[nH]1)C1CC1(c1ccc(OC(F)(F)F)cc1)c1ccc(OC(F)(F)F)cc1 (stereo unspecified) as the compound, how does the Activity read?
**A.** Non-Toxic

System: Human alphaherpesvirus 1
Test: Potency index, ratio of acyclovir IC50 to compound IC50 for antiviral activity against HSV-1 infected in neuronal progenitor cells
Type: functional, Neuronal cell line
Settings: not given

**Q.** How did the “Ratio IC50” value turn out when O=C(N/N=C/c1ccc[nH]1)C1CC1(c1ccc(OC(F)(F)F)cc1)c1ccc(OC(F)(F)F)cc1 (stereo unspecified) was run?
**A.** 2
